8 molecules from ChEMBL document CHEMBL3045579, “Herbicidal activity of cineole derivatives” (2010) can be followed below.

Each structure is given as a SMILES string. Calls of active or inactive are those of the source. The rule behind the calls is not given here.

Assay [1] has as its system Lolium rigidum. Nature of the assay: Pre-emergence herbicidal activity against Lolium rigidum seeds assessed as seed germination at 0.1 mol/l at 25 degC after 72 hr by laboratory-based agar medium bioassay relative to 1,8-Cineole. In kind it is functional. In outline:
(§1)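 Agar-plate assay as above: compound in organic solvent evaporated onto Ca/B water agar, 10 seeds × 5 dishes, 72 h at 25 °C in light. Germination, root length or shoot length at 0.1 mol L^-1 expressed relative to 1,8-cineole.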

Assay [2] concerns Lolium rigidum. In words: Pre-emergence herbicidal activity against Lolium rigidum seeds assessed as shoot length at 0.1 mol/l at 25 degC after 72 hr by laboratory-based agar medium bioassay relative to 1,8-Cineole. Format: functional. In outline: as §1
The subject of assay [3] is Radish. In words: Pre-emergence herbicidal activity against Raphanus sativus var.Long scarlet (radish) seeds assessed as root length at 0.1 mol/l at 25 degC after 72 hr by laboratory-based agar medium bioassay relative to control. Format: functional. In a few lines: (§2)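 Solutions tested at 1 to 1 × 10^-4 mol L^-1. 10 seeds/dish, 5 randomized replicate dishes angled ~70°. Incubated 72 h at 25 °C in light. Solvent and no-solvent controls. Germination, root length and shoot length recorded.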

Assay [4] relates to Radish. In words: Pre-emergence herbicidal activity against Raphanus sativus var.Long scarlet (radish) seeds assessed as shoot growth inhibition at 25 degC after 72 hr by laboratory-based agar medium bioassay. Format: functional, organism-based. In outline:
as §2

Assay [5] concerns Radish. Nature of the assay: Pre-emergence herbicidal activity against Raphanus sativus var.Long scarlet (radish) seeds assessed as root growth inhibition at 25 degC after 72 hr by laboratory-based agar medium bioassay. In kind it is functional, organism-based. In a few lines: as §2
Assay [6] has as its system Lolium rigidum. In words: Pre-emergence herbicidal activity against Lolium rigidum seeds assessed as concentration required to suppress shoot growth at 25 degC after 72 hr by laboratory-based agar medium bioassay. Format: functional.
Assay [7] has as its system Lolium rigidum. Nature of the assay: Pre-emergence herbicidal activity against Lolium rigidum seeds assessed as concentration required to suppress seed germination at 25 degC after 72 hr by laboratory-based agar medium bioassay. In kind it is functional.
Assay [8] relates to Lolium rigidum. In words: Pre-emergence herbicidal activity against Lolium rigidum seeds assessed as concentration required to suppress root growth at 25 degC after 72 hr by laboratory-based agar medium bioassay. Format: functional.
For assay [9], the system named is Radish. Nature of the assay: Pre-emergence herbicidal activity against Raphanus sativus var.Long scarlet (radish) seeds assessed as concentration required to suppress seed germination at 25 degC after 72 hr by laboratory-based agar medium bioassay. In kind it is functional.
For assay [10], the system named is Radish. In words: Pre-emergence herbicidal activity against Raphanus sativus var.Long scarlet (radish) seeds assessed as concentration required to suppress shoot growth at 25 degC after 72 hr by laboratory-based agar medium bioassay. In kind it is functional.
The test system of assay [11] is Radish. Nature of the assay: Pre-emergence herbicidal activity against Raphanus sativus var.Long scarlet (radish) seeds assessed as concentration required to suppress root growth at 25 degC after 72 hr by laboratory-based agar medium bioassay. Format: functional.
In assay [12] the test system is Lolium rigidum. In words: Pre-emergence herbicidal activity against Lolium rigidum seeds assessed as root length at 0.1 mol/l at 25 degC after 72 hr by laboratory-based agar medium bioassay relative to 1,8-Cineole. Format: functional. In a few lines: as §1
Assay [13] relates to Radish. Nature of the assay: Pre-emergence herbicidal activity against Raphanus sativus var.Long scarlet (radish) seeds assessed as seed germination at 0.1 mol/l at 25 degC after 72 hr by laboratory-based agar medium bioassay relative to 1,8-Cineole. In kind it is functional. In outline:
as §1

In assay [14] the test system is Radish. In words: Pre-emergence herbicidal activity against Raphanus sativus var.Long scarlet (radish) seeds assessed as shoot length at 0.1 mol/l at 25 degC after 72 hr by laboratory-based agar medium bioassay relative to 1,8-Cineole. In kind it is functional. In a few lines: as §1
Assay [15] deals with Radish. Nature of the assay: Pre-emergence herbicidal activity against Raphanus sativus var.Long scarlet (radish) seeds assessed as root length at 0.1 mol/l at 25 degC after 72 hr by laboratory-based agar medium bioassay relative to 1,8-Cineole. In kind it is functional. In a few lines: as §1
Assay [16] has as its system Lolium rigidum. Nature of the assay: Pre-emergence herbicidal activity against Lolium rigidum seeds assessed as seed germination at 0.1 mol/l at 25 degC after 72 hr by laboratory-based agar medium bioassay relative to control. Format: functional. In a few lines:
as §2

Assay [17] has as its system Lolium rigidum. Nature of the assay: Pre-emergence herbicidal activity against Lolium rigidum seeds assessed as shoot length at 0.1 mol/l at 25 degC after 72 hr by laboratory-based agar medium bioassay relative to control. Format: functional. In outline: as §2
The subject of assay [18] is Lolium rigidum. Nature of the assay: Pre-emergence herbicidal activity against Lolium rigidum seeds assessed as root length at 0.1 mol/l at 25 degC after 72 hr by laboratory-based agar medium bioassay relative to control. Format: functional. In a few lines: as §2
Assay [19] concerns Radish. In words: Pre-emergence herbicidal activity against Raphanus sativus var.Long scarlet (radish) seeds assessed as seed germination at 0.1 mol/l at 25 degC after 72 hr by laboratory-based agar medium bioassay relative to control. Format: functional. In outline:
as §2

In assay [20] the test system is Radish. In words: Pre-emergence herbicidal activity against Raphanus sativus var.Long scarlet (radish) seeds assessed as shoot length at 0.1 mol/l at 25 degC after 72 hr by laboratory-based agar medium bioassay relative to control. In kind it is functional. In a few lines: as §2
Assay [21] relates to Radish. Nature of the assay: Pre-emergence herbicidal activity against Raphanus sativus var.Long scarlet (radish)seeds assessed as seed germination inhibition at 25 degC after 72 hr by laboratory-based agar medium bioassay. Format: functional, organism-based. In outline: as §2
The test system of assay [22] is Radish. Nature of the assay: Pre-emergence herbicidal activity against Raphanus sativus var.Long scarlet (radish) seeds assessed as shoot growth inhibition at 1 mol/l at 25 degC after 72 hr by laboratory-based agar medium bioassay. In kind it is functional, organism-based. In a few lines: as §2
Assay [23] concerns Radish. In words: Pre-emergence herbicidal activity against Raphanus sativus var.Long scarlet (radish) seeds assessed as seed germination inhibition at 1 mol/l at 25 degC after 72 hr by laboratory-based agar medium bioassay. Format: functional, organism-based. In outline:
as §2

For assay [24], the system named is Lolium rigidum. In words: Pre-emergence herbicidal activity against Lolium rigidum seeds assessed as shoot growth inhibition at 0.001 to 0.01 mol/l at 25 degC after 72 hr by laboratory-based agar medium bioassay. Format: functional, organism-based. In a few lines: as §2

Consider `CC(C)(C)CC(=O)O[C@H]1C[C@@]2(C)CC[C@H]1C(C)(C)O2` (racemic) [3-exo-t-butylacetoxy-1,8-cineole], for which the Ratio in the assay with Lolium rigidum [1] worked out at 0.3; in the assay with Lolium rigidum [2], 0.6; in the assay with Lolium rigidum [12], 0.3; with Radish [13], 1.1; in the assay on Radish [14] it was 0.7; in the assay on Radish [15] it was 0.5. Moreover, the Activity in the assay on Radish [3] is recorded as 72.5%; with Lolium rigidum [6], 0.001 mol/L; in the assay with Lolium rigidum [7], 0.1 mol/L; in the assay with Lolium rigidum [8], 0.01 mol/L; in the assay on Radish [9], 0.1 mol/L; in the assay on Lolium rigidum [16] it was 97.8%. Further, the Activity in the assay on Lolium rigidum [17] was determined as 44.8%; in the assay on Lolium rigidum [18], 64.9%; with Radish [19], 31.4%; in the assay with Radish [20], 90.9%. The outcome in the assay on Radish [4], with Radish [5], with Radish [10] and with Radish [11] was inactive.
Regarding `CC(C)[C@]12CC[C@@](C)(O1)[C@H](OC(=O)c1ccccc1)C2` (racemic) [2-exo-benzoxy-1,4-cineole], the Ratio in the assay with Lolium rigidum [1] turned out to be 0.7; in the assay on Lolium rigidum [2] it was 1.2; in the assay on Lolium rigidum [12], 0.8; with Radish [13] it was 0.4; with Radish [14], 1; in the assay on Radish [15], 0.7. In addition, the Activity in the assay with Radish [3] was 54.7%; in the assay with Lolium rigidum [6], 0.0001 mol/L; in the assay on Lolium rigidum [7], 0.1 mol/L; in the assay with Lolium rigidum [8] it was 0.0001 mol/L; in the assay on Radish [10] it was 0.01 mol/L; in the assay with Radish [11], 0.01 mol/L. Moreover, the Activity turned out to be 46.3% in the assay with Lolium rigidum [16]; 23.7% in the assay on Lolium rigidum [17]; 28% with Lolium rigidum [18]; 82.9% in the assay on Radish [19]; 64% in the assay on Radish [20]. The outcome with Radish [21] and with Radish [9] was inactive.
As for `Cc1ccccc1CO[C@@H]1C[C@@]2(C(C)C)CCC1(C)O2` [CINMETHYLIN], the Activity turned out to be 36.5% with Radish [3]; 1 mol/L in the assay on Radish [9]; 0.01 mol/L in the assay with Radish [10]; 0.0001 mol/L with Radish [11]; 85.7% in the assay with Radish [19]; 62.5% in the assay on Radish [20]. Moreover, the result in the assay on Radish [22] was inactive. In addition, the Ratio worked out at 0.4 with Radish [13], 1 in the assay with Radish [14] and 0.8 with Radish [15].
On to `CCCCCC(=O)O[C@@H]1C[C@@]2(C(C)C)CC[C@@]1(C)O2` (racemic) [2-Exo-hexoxy-1,4-cineole], for which the result in the assay with Radish [23] was inactive.
As to `CC(C)[C@]12CC[C@@](C)(O1)[C@H](O)C2` (racemic) [2-Exo-hydroxy-1,4-cineole], the Ratio in the assay on Lolium rigidum [1] stood at 1.4; with Lolium rigidum [2], 1.2; with Lolium rigidum [12] it was 3.7; in the assay on Radish [13], 13.1; in the assay on Radish [14], 1.6; in the assay with Radish [15], 3.7. For the same molecule, the Activity in the assay on Radish [3] is 9.9%; in the assay with Lolium rigidum [6] it was 0.1 mol/L; in the assay with Lolium rigidum [7] it was 0.1 mol/L; in the assay on Lolium rigidum [8], 0.01 mol/L; in the assay on Radish [9] it was 0.1 mol/L; with Radish [10], 0.1 mol/L. Besides, the Activity was 0.1 mol/L in the assay on Radish [11]; 21.7% in the assay with Lolium rigidum [16]; 23.1% in the assay with Lolium rigidum [17]; 6.1% in the assay on Lolium rigidum [18]; 2.6% with Radish [19]; 41.7% in the assay on Radish [20].
With `CC(=O)O[C@H]1C[C@@]2(C)CC[C@H]1C(C)(C)O2` (racemic) [3-Exo-acetoxy-1,8-cineole], the Ratio with Lolium rigidum [1] was 0.9; in the assay with Lolium rigidum [2], 1.3; with Lolium rigidum [12], 2.9; with Radish [13], 1.8; in the assay on Radish [14] it was 1; in the assay with Radish [15] it was 1.3. Further, the Activity came out at 29.2% in the assay with Radish [3]; 0.1 mol/L in the assay on Lolium rigidum [6]; 0.1 mol/L in the assay with Lolium rigidum [7]; 0.1 mol/L in the assay with Lolium rigidum [8]; 0.01 mol/L in the assay with Radish [9]; 1 mol/L in the assay on Radish [10]. For the same molecule, the Activity with Radish [11] is reported as 0.01 mol/L; in the assay with Lolium rigidum [16] it was 34.1%; with Lolium rigidum [17], 21.3%; with Lolium rigidum [18], 7.6%; in the assay on Radish [19], 18.9%; in the assay with Radish [20], 64.3%.
In the case of `CC1(C)O[C@]2(C)CC[C@@H]1[C@@H](OC(=O)c1ccccc1)C2` (racemic) [3-exo-benzoxy-1,8-cineole], the Ratio in the assay on Lolium rigidum [1] is reported as 0.4; in the assay with Lolium rigidum [2], 0.7; with Lolium rigidum [12], 2.1; in the assay with Radish [13], 0.3; in the assay with Radish [14], 1.1; in the assay with Radish [15] it was 0.8. The Activity is 42.4% with Radish [3]; 0.1 mol/L in the assay on Lolium rigidum [6]; 0.1 mol/L in the assay with Lolium rigidum [7]; 0.01 mol/L in the assay with Lolium rigidum [8]; 1 mol/L in the assay on Radish [9]; 0.1 mol/L with Radish [10]. Besides, the Activity in the assay on Radish [11] amounted to 0.01 mol/L; in the assay on Lolium rigidum [16] it was 82.2%; with Lolium rigidum [17], 41.6%; in the assay on Lolium rigidum [18], 10.9%; in the assay on Radish [19], 98%; in the assay with Radish [20] it was 61%.
Turning to `CC12CCC(C(=O)C1)C(C)(C)O2` (racemic) [3-oxo-1,8-cineole], the Ratio in the assay on Lolium rigidum [1] was 0.9; with Lolium rigidum [2], 1.6; in the assay with Lolium rigidum [12] it was 1.2; in the assay on Radish [13], 3.4; in the assay on Radish [14], 2.2; with Radish [15] it was 1.8. Also, the Activity in the assay on Radish [3] stood at 20.5%; in the assay on Lolium rigidum [6], 0.0001 mol/L; with Lolium rigidum [7] it was 0.1 mol/L; with Lolium rigidum [8] it was 0.1 mol/L; in the assay with Radish [9], 0.01 mol/L; in the assay with Radish [10], 0.01 mol/L. For the same molecule, the Activity in the assay on Radish [11] was 0.01 mol/L; in the assay with Lolium rigidum [16], 33.3%; in the assay on Lolium rigidum [17] it was 18.2%; with Lolium rigidum [18], 18.9%; in the assay with Radish [19], 10%; with Radish [20], 29.3%. For the same molecule, the outcome with Lolium rigidum [24] was inactive.
